Compound activity as filed in PubChem.
A selection: hits, their analogues and other compounds. The true share with any hit is near 2.9%.
DENV2 CPE = DENV2-induced cell death inhibition. DENV2-infected cells, cytopathic effect rescue, plate reader. CPE inhibition, % at 9.99 µM. actives 1.7% (n = 350,000); in the data active = CPE inhibition above about 20%, passing the limit was not always enough; inconclusive = no clear call, values can overlap the other calls; tested in BHK-21 cells
E-sel inducer = induces E-selectin expression in human endothelial cells; P16581; HUVEC E-selectin immunofluorescence imaging; normalized: neutral wells 0, TNF-alpha wells 100; activation, % at 7.58 µM; actives 0.37% (n = 260,000);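 active = mean E-selectin-positive cell signal at least 10% of the positive control, reached in at least 60% of replicates, without over 20% cell loss; inconclusive = no rule given, readout overlaps actives, possibly toxicity-flagged; inactive = the rest, including those meeting only one limit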
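Read-out basis: % PE-positive cells; Test system: HUVEC primary endothelial cells; Technique: immunofluorescence imaging; Dosing: single-point compound dose.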
SIRT5 block = blocks human SIRT5 desuccinylation of peptide | Q9NXA8 | Purified SirT5, succinyl-peptide AMC, trypsin-coupled fluorescence | inhibition, % at 15 µM | actives 1.1% (n = 330,000); in the data active = inhibition above about 15%; inconclusive = no clear call, values can overlap the other calls
Target sequence (Q9NXA8 whole entry, looked up): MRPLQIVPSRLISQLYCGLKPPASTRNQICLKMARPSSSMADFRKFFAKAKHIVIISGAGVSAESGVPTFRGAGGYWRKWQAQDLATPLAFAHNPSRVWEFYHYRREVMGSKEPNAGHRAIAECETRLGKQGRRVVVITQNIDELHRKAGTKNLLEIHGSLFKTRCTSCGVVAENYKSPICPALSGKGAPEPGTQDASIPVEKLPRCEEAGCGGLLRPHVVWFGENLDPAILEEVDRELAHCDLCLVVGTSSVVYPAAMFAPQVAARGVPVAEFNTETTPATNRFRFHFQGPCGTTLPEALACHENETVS
Large screens that a line does not name were inactive.

CNC(=S)N(Cc1cc2cc(C)ccc2n2nnnc12)CC(C)(C)CN(C)C	none (no result: E-sel inducer)
COc1ccc(OC)c(-c2cc(C(=O)N3CCN(c4ccccc4)CC3)no2)c1	none
CCCCN1C(=O)C(O)=C(C(C)=O)C1c1ccccc1[N+](=O)[O-] (centres undefined)	SIRT5 block 24 (no result: E-sel inducer)
Cc1noc(C)c1NC(=O)N(C)C[C@H]1Oc2ccc(NS(=O)(=O)c3ccccc3)cc2CC(=O)N([C@H](C)CO)C[C@H]1C	none
CCOc1ccc(-n2cc(-c3ccccc3)c3c(=S)nc[nH]c32)cc1	none (no result: E-sel inducer)
CC1=C(C(=O)Nc2ccccn2)C(c2ccc(F)cc2)n2ncnc2N1 (centres undefined)	none (no result: E-sel inducer)
O=C(CCCCCN1C(=O)c2cccc3cccc(c23)C1=O)NCCCO	none
Cc1oc(-c2ccc(Cl)cc2)nc1CN1CCCC(C(=O)N2CCOCC2)C1 (centres undefined)	SIRT5 block 22
COc1cccc(-c2ccc([C@H]3[C@@H](CO)N4CCCCN(S(=O)(=O)c5cn(C)cn5)C[C@H]34)cc2)c1	none
O=C(CN1c2ccccc2Sc2ccccc21)NNC(=S)Nc1ccc(Cl)cc1	none
COc1ccc2sc(-c3ccc(N(C)C)cc3)c(C#CC(C)(C)O)c2c1	none
CC(C)(O)C#Cc1ccc([C@@H]2[C@@H](CO)N3CCCCN(C(=O)c4ccc(F)cc4)C[C@@H]23)cc1	DENV2 CPE 83
CN(C(=O)c1ccc(NC(=O)Cc2cccc(NC(=O)C3CCN(C(=O)C4CCCCC4)CC3)c2)cc1)C1CC1	none (no result: SIRT5 block)
CCCN(C)C[C@H]1Oc2cc(C#CCC3CCCC3)ccc2S(=O)(=O)N([C@H](C)CO)C[C@@H]1C	SIRT5 block 19 (no result: E-sel inducer)
COc1ccc(/C(C)=N/N=C(\C)c2ccc(OC)cc2OC)c(OC)c1	none (no result: E-sel inducer)
C[C@H]1CN([C@@H](C)CO)C(=O)c2cc(NC(=O)Nc3ccc(C(F)(F)F)cc3)ccc2O[C@H]1CN(C)Cc1ccc(Oc2ccccc2)cc1	none
COc1ccc(Cc2c(-c3cccc(Cl)c3)nc3ccc(C)cn23)c(C)c1	SIRT5 block 22.4
C[C@@H]1CN([C@H](C)CO)C(=O)c2ccccc2-c2ccccc2CO[C@H]1CN(C)C(=O)c1ccccc1	none
CCC(=O)N1[C@H](CNC(C)=O)[C@@H](c2ccc(-c3ccc(F)cc3)cc2)[C@@H]1CO	none
CN1CCN(c2nc3c(c(=O)n(C)c(=O)n3C)n2CC(=O)C23CC4CC(CC(C4)C2)C3)CC1	none (no result: E-sel inducer)
Cc1ccc(S(=O)(=O)NNC(=O)C2COc3ccccc3O2)cc1C (centres undefined)	none (no result: SIRT5 block)
C[C@@H]1CCCCO[C@H](CN(C)Cc2ccncc2)[C@H](C)CN([C@H](C)CO)C(=O)c2cc(NC(=O)C3CCCCC3)ccc2O1	none
C[C@H](CO)N1C[C@H](C)[C@@H](CN(C)S(=O)(=O)c2ccccc2F)Oc2ncc(C#Cc3cccnc3)cc2C1=O	none
CC(=O)N1CC2(C1)[C@H](c1ccccc1)[C@@H](CO)N2CC1CCOCC1	DENV2 CPE 61
CC=Cc1ccc2n(c1=O)C[C@H]1[C@H](CO)[C@@H](C(=O)N(C)C)N(Cc3cccc(F)c3)[C@@H]21 (mixture of isomers)	DENV2 CPE 55.7
C=CC(COCc1ccccc1)N(Cc1ccc(OC)cc1)S(=O)(=O)c1ccccc1Br (centres undefined)	none
C[C@@H]1CN([C@@H](C)CO)C(=O)Cc2cc(NC(=O)CCCCCC(=O)Nc3ccccc3N)ccc2O[C@H]1CN(C)S(=O)(=O)c1ccccc1	none
CC(C)NC(=O)N(C)C[C@H]1Oc2ccc(NC(=O)C3CCCCC3)cc2CC(=O)N([C@@H](C)CO)C[C@@H]1C	none
Cc1cc(CNC(=O)C2(C(F)(F)F)C/C(=C\CCO)CCCO2)nn1C (centres undefined)	none
COC(=O)/C=C1/SC(=NC(=O)c2cccc([N+](=O)[O-])c2)NC1=O	none (no result: E-sel inducer)
CCCCCC(=O)N1C[C@@H](n2cc(COC(=O)c3ccccc3)nn2)[C@H](O)C[C@@H]1c1ccc(Cl)cc1	none
C[C@@H]1CN([C@@H](C)CO)S(=O)(=O)c2ccc(C#Cc3ccncc3)cc2O[C@@H]1CN(C)C(=O)Nc1ccc2c(c1)OCO2	none
O=C(CN1C(=O)NC2(CCCc3ccccc32)C1=O)NC1CCCCC1 (centres undefined)	SIRT5 block 16 (no result: E-sel inducer)
COc1ccc(N(CC(=O)NC2CCCCC2)C(=O)CNC(=O)c2cccs2)cc1	none (no result: E-sel inducer)
C[C@@H]1CCCCO[C@H](CN(C)S(C)(=O)=O)[C@@H](C)CN([C@H](C)CO)C(=O)c2cc(NC(=O)CCC(F)(F)F)ccc2O1	DENV2 CPE 115.9
O=C(COC(=O)c1ccccc1)Nc1ncc([N+](=O)[O-])s1	SIRT5 block 20.9
COc1ccc([Si](C)(C)[C@H]2[C@H](CCO)O[C@@]3(C(=O)N(Cc4ccccc4)c4ccc(N5CCC5=O)cc43)[C@@H]2C)cc1	SIRT5 block 17.3 (no result: E-sel inducer)
C[C@H]1CN([C@@H](C)CO)C(=O)Cc2cc(NS(=O)(=O)c3ccc(Cl)cc3)ccc2O[C@@H]1CN(C)Cc1ccc(Cl)c(Cl)c1	SIRT5 block 15
CCN(C[C@H]1N[C@@](C)(C(=O)OC)[C@H]2C(=O)N(C)C(=O)[C@@H]12)C(=O)Nc1ccc(F)cc1	none (no result: E-sel inducer)
COc1ccc(NS(=O)(=O)c2cc(NC(=O)c3ccc(=O)[nH]n3)ccc2N2CCOCC2)cc1	none (no result: E-sel inducer)
CCCNC(=O)C[C@H]1CC[C@H]2[C@@H](COC[C@H](O)CN2C(=O)Nc2ccccc2OC)O1	DENV2 CPE 21
CC1CCN(C(=S)c2cn(Cc3ccc(F)cc3)c3ccccc23)CC1	none (no result: DENV2 CPE, E-sel inducer)
COc1ccc(NC(=O)N(C)C[C@@H]2Oc3c(NC(=O)c4cnccn4)cccc3C(=O)N([C@H](C)CO)C[C@H]2C)cc1	none (no result: E-sel inducer)
Cc1ccc([C@H]2C[C@H](O)[C@@H](n3cc(COC(=O)c4ccccc4)nn3)CN2C(=O)c2cccs2)cc1	SIRT5 block 17
C[C@H](CO)N1C[C@H](C)[C@H](CN(C)C(=O)Nc2ccccc2)Oc2c(NS(=O)(=O)c3cccs3)cccc2C1=O	E-sel inducer 50 (no result: DENV2 CPE, SIRT5 block)
CC1CCN(C(=O)c2ccc(NC(=O)c3cccs3)cc2)CC1	none
Cc1cccc(C)c1NC(=O)CNC(=O)c1c(C)nn(C)c1Cl	none
O=C(C[C@H]1C[C@@H]2c3cc(NC(=O)CC4CC4)ccc3O[C@@H]2[C@H](CO)O1)NCc1ccccc1	DENV2 CPE 97.7
COCC#Cc1ccc2c(c1)O[C@H](CN(C)S(=O)(=O)c1ccc(OC)cc1)[C@H](C)CN([C@@H](C)CO)S2(=O)=O	none
Cc1cccc2sc(NC(=O)C3CC3)nc12	SIRT5 block 23.8 (no result: E-sel inducer)
C[C@@H]1CCCCO[C@@H](CN(C)Cc2ccccc2)[C@H](C)CN([C@H](C)CO)C(=O)c2cc(NC(=O)CCC(F)(F)F)ccc2O1	DENV2 CPE inconclusive
O=C(c1cccc(F)c1)N1C[C@H]2[C@@H](c3ccccc31)[C@H](CO)N2C(=O)c1cccc(F)c1	none
C[C@H](O)C#Cc1ccc([C@H]2[C@@H](CO)N3CCCCN(C(=O)c4ccc(F)cc4)C[C@@H]23)cc1	DENV2 CPE 33
COCC#Cc1cnc2c(c1)C(=O)N([C@H](C)CO)C[C@@H](C)[C@@H](CN(C)S(=O)(=O)c1cccc(OC)c1)O2	none
C[C@H](CO)N1C[C@H](C)[C@@H](CN(C)Cc2ccncc2)Oc2ccc(NC(=O)Nc3ccc(C(F)(F)F)cc3)cc2C1=O	none (no result: E-sel inducer)
Cc1ccc(C2=CC(=O)CC(C)(C)C2)cc1	none (no result: SIRT5 block)
C[C@H]1CCCCO[C@@H](CN(C)C(=O)C2CCCCC2)[C@@H](C)CN([C@@H](C)CO)C(=O)c2cc(NC(=O)c3ccncc3)ccc2O1	DENV2 CPE inconclusive
CC(=O)N(c1ccccc1C)C1CCCC1	none (no result: E-sel inducer)
CCC(=O)Nc1ccc2c(c1)C(=O)N(C)[C@@H]1CC[C@H](CC(=O)N[C@@H](C)c3ccccc3)O[C@@H]1CO2	DENV2 CPE 139
COc1cccc(-c2nc3nc(C)cc(C)n3c2NC2CCCC2)c1	DENV2 CPE 30
